Molecules are shown by their SMILES.

The target of series [1] is T1, Aromatase (Homo sapiens, UniProt P11511).
T1 sequence (P11511 whole entry): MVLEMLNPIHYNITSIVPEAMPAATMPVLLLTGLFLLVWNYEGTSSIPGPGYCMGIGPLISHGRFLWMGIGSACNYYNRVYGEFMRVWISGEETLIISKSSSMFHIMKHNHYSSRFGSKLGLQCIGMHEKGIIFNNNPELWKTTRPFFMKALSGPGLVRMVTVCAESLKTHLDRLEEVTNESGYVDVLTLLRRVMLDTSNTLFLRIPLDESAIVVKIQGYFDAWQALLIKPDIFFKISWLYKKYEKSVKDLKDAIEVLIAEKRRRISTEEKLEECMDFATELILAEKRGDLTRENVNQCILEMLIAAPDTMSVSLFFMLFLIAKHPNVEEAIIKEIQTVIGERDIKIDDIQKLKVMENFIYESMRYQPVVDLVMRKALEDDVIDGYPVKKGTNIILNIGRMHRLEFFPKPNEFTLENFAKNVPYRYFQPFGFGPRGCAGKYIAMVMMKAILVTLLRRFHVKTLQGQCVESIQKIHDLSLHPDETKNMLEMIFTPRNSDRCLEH
Briefly: Inhibition of human aromatase using androstenedione as substrate assessed as remaining estrone level at 10 uM after 30 mins by LC-MS/MS analysis relative to control. To be noted: 0.5 h, read-out: Activity. In short, it runs like this: (§1)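 cDNA-expressed human CYP19A1 supersomes at 0.05 mg/mL, with 1 µM androstenedione, 3.3 mM MgCl2 and an NADPH-generating system (glucose-6-phosphate, β-NADP+, glucose-6-phosphate dehydrogenase) in 0.1 M potassium phosphate, pH 7.4. Incubated 30 min at 37 °C, stopped with ethyl acetate plus cortisone internal standard, then liquid–liquid extraction. Estrone quantified by LC–MS/MS as % of control. Single concentration, mean of duplicates.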

The target in series [2] is T1, Aromatase. The series can be described thus: Inhibition of human aromatase using androstenedione as substrate assessed as estrone formation at 10 uM after 30 mins by LC-MS/MS analysis. In short, it runs like this:
as §1

In the case of `O=Cc1ccc(O)cc1O`, the activity at 10 µM in series [1] was found to be 91.7%.

As to `O=C1c2ccc(O)cc2O[C@H](c2ccc(O)c(O)c2)[C@H]1O` (relative stereo) [FUSTIN], in series [1], the activity at 10 µM is 110%.

As for `O=C(O)c1ccc(O)cc1O` [2,4-DIHYDROXYBENZOIC ACID], the activity at 10 µM in series [1] worked out at 93.9%.

Turning to `O=C1c2c(O)cc(O)cc2O[C@H](c2ccc(O)c(O)c2)[C@H]1O` [(+)-TAXIFOLIN], the activity at 10 µM in series [1] was 90.7%.

As for `O=C(/C=C/c1ccc(O)c(O)c1)c1ccc(O)cc1O` [BUTEIN], the activity at 10 µM in series [1] amounted to 87.5%.

On to `O=c1c(O)c(-c2ccc(O)c(O)c2)oc2cc(O)ccc12` [FISETIN], for which the activity at 10 µM in series [1] is 117%.

`C[C@]12CCC(=O)C(O)=C1CC[C@@H]1[C@@H]2CC[C@]2(C)C(=O)CC[C@@H]12` [FORMESTANE]: the IC50 in series [2] came to 470 nM. Moreover, the “inhibition (INH)” value in series [2] (human, 0.5 h, 10 µM) is reported as “Dose-dependent effect”. For the same compound, the activity at 10 µM in series [1] is 5.1%.

Turning to `O=C(O)c1cc(O)c(O)c(O)c1` [GALLIC ACID], the activity at 10 µM in series [1] worked out at 112%.

For `O=C1c2ccc(O)cc2O[C@H](c2ccc(O)cc2)[C@H]1O` [GARBANZOL], in series [1], the activity at 10 µM amounted to 99.3%.

In the case of `O=C(O)c1ccc(O)cc1` [PARABEN], the activity at 10 µM in series [1] is 91.8%.

Consider `O=C(O)c1ccc(O)c(O)c1` [PROTOCATECHUIC ACID], for which the activity at 10 µM in series [1] was 83.5%.

Consider `O=c1c(O)c(-c2ccc(O)c(O)c2)oc2cc(O)cc(O)c12` [QUERCETIN], for which the activity at 10 µM in series [1] came out at 96%.

Regarding `O=c1c(O)c(-c2ccc(O)cc2)oc2cc(O)ccc12` [RESOKAEMPFEROL], in series [1], the activity at 10 µM came to 102%.

Take `Oc1cccc(O)c1` [RESORCINOL]: the activity at 10 µM in series [1] amounted to 91.8%.

Regarding `O=C1/C(=C/c2ccc(O)c(O)c2)Oc2cc(O)ccc21` [SULFURETIN], in series [1], the activity at 10 µM was 99%.

These data come from ChEMBL document CHEMBL3233005 (Bioorg Med Chem Lett, 2014).
